Compound activity as filed in PubChem.
TRPC4 PAM – positive allosteric modulators of TRPC4, primary screen, cell-based, mouse TRPC4beta, HEK293 mu-opioid, Fluo-4 calcium; AID 2227, 2009; Short transient receptor potential channel 4 (Mus musculus), Q9QUQ5; B-score at 10 µM; actives 0.42% (n = 310,000); DAMGO EC20, Fluo-4 Ca2+ flux; stronger effect = higher value;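 active means B-score of calcium response area above 5 SD of library B-scores, with initial fluorescence ratio within 5 SD of library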;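 further: B-score of integrated fluorescence ratio over time as area under calcium response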
Kir21 inh – inhibitors of mouse Kir2.1 inward-rectifier potassium channel | HEK293-Kir2.1, FluxOR thallium flux fluorescence; stronger effect = lower value | actives 0.85% (n = 310,000) | Inward rectifier potassium channel 2 (Mus musculus), P35561 | AID 1672, 2009 | B-score at 10 µM;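 active means fluorescence ratio B-score at or below minus 3 SD of library scores, with starting-brightness B-score within 2 SD, cut at about -4.2 in these data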;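 further: channel flux triggered by added potassium and thallium sulfate stimulus; B-score of peak minus minimum fluorescence over baseline after thallium stimulus; more negative B-score means stronger Kir2.1 block with less thallium influx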
TRPC6 inh – mouse TRPC6 channel inhibitors, primary screen, cell-based, HEK293, membrane potential dye | ACh-evoked depolarization; stronger effect = lower value | B-score at 10 µM | actives 1.1% (n = 310,000);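 active means B-score under library mean minus 3 SD, initial fluorescence not abnormally high, positive integrated signal ratio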;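 further: B-score derived from integrated fluorescence ratio over the kinetic read; more negative B-score means stronger inhibition of depolarization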
TRPC4 inh – inhibitors of mouse TRPC4 channel, primary screen, Fluo4 calcium, HEK293 TRPC4beta/mu-opioid cells. Short transient receptor potential channel 4 (Mus musculus), Q9QUQ5. DAMGO-evoked Fluo4 calcium flux; stronger effect = lower value. B-score at 10 µM. actives 0.39% (n = 300,000). AID 2247, 2010;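 active means B-score over 3 SD under the library average, no early fluorescence shift, positive overall ratio signal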
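Material: HEK293 cells with stable TRPC4beta plus mu-opioid receptor expression; probe or stimulus: DAMGO in two steps, submaximal then maximal; technique: Fluo4 calcium fluorescence by kinetic imaging, 5 s 1 Hz baseline; measure: integrated fluorescence ratio relative to baseline, converted to per-well B score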
TRPC4 act – activators of mouse TRPC4 channel, primary screen, Fluo4 calcium, HEK293 TRPC4beta/mu-opioid cells | B-score at 10 µM | Fluo4 calcium fluorescence; stronger effect = higher value | Short transient receptor potential channel 4 (Mus musculus), Q9QUQ5 | actives 0.49% (n = 310,000) | AID 2237, 2010;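 active means B-score above 5 SD of library B-scores, and initial fluorescence ratio not above library mean plus 5 SD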;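 further: positive B-score marks a calcium rise read as TRPC4 activation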
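Material: TRPC4beta and mu-opioid receptor HEK293 stable cells | Incubation: 45 min room-temperature Fluo4 loading, 110 s read | Detection: Kinetic Fluo4 calcium fluorescence | Measure: Integrated baseline-normalised fluorescence ratio, converted to per-well B score | Benchmarks: Low control buffer alone, high control maximal DAMGO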
TRPC6 act – mouse TRPC6 channel activators, primary screen, cell-based, HEK293, membrane potential dye. HEK293-TRPC6 membrane potential dye fluorescence; stronger effect = higher value. B-score at 10 µM. actives 0.13% (n = 310,000). AID 2550, 2010;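 active means B-score of the integrated fluorescence ratio above library mean plus 3 SD, and starting fluorescence ratio within library mean plus 5 SD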;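 further: higher score means more depolarization so channel activation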
hERG inh – hERG channel inhibition, counter-screen for Kir2.1 inhibitor project, cell-based, thallium flux | hERG-expressing cells | shares compounds with Kir21 inh | AID 2236, 2010 | actives 20% (n = 320) | inhibition, % at 10 µM;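 further: host cells are CHO cells stably expressing hERG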
KCNK9 inh – KCNK9 channel inhibition, selectivity assay for Kir2.1 inhibitor project, cell-based; actives 5% (n = 320); shares compounds with Kir21 inh; KCNK9-expressing cells, ion flux inhibition; inhibition, % at 10 µM; AID 2329, 2010
Kir21 ephys inh – mouse Kir2.1 channel blockers, Kir2.1 inhibitor project, cell-based, secondary, automated electrophysiology; shares compounds with Kir21 inh; Kir2.1 cells, automated patch-clamp current inhibition; inhibition, % at 25 µM; actives 71% (n = 320); AID 463252, 2010
Active calls of the source: *. A selection: hits, their analogues and other compounds. The true share with any hit is near 2.9%. Unless noted, how the calls were made is not given here.

What do the screens show for `COCCNCC(O)CON=C1c2ccccc2-c2ccccc21` (stereo unspecified)?
TRPC4 PAM: inactive; Kir21 inh: -7*; TRPC6 inh: inactive; TRPC4 inh: inactive; TRPC4 act: 55*; TRPC6 act: inactive; hERG inh: inactive; KCNK9 inh: inactive; Kir21 ephys inh: 19%*

How did COc1ccc(C(=O)N2CCN(S(=O)(=O)c3cc(Cl)ccc3OC)CC2)cc1 do in these assays?
TRPC4 PAM: inactive; Kir21 inh: -1.4; TRPC6 inh: inactive; TRPC4 inh: inactive; TRPC4 act: inactive; TRPC6 act: inactive

How did CCn1cc(C(=O)OCC(=O)NCc2ccccc2Cl)c(=O)c2ccc(C)nc21 do in these assays?
TRPC4 PAM: inactive; Kir21 inh: 2; TRPC6 inh: inactive; TRPC4 inh: inactive; TRPC4 act: inactive; TRPC6 act: inactive

Results for S=C(NCc1ccc(Cl)cc1)NCc1ccccn1 ?
TRPC4 PAM: inactive; Kir21 inh: -1.4; TRPC6 inh: inactive; TRPC4 inh: inactive; TRPC4 act: inactive; TRPC6 act: inactive

What do the screens show for `COc1ccc(CN2CCCN(S(=O)(=O)c3ccc(Br)cc3)CC2)cc1`?
TRPC4 PAM: inactive; Kir21 inh: -6.8*; TRPC6 inh: inactive; TRPC4 inh: inactive; TRPC4 act: inactive; TRPC6 act: inactive; hERG inh: 67%*; KCNK9 inh: inactive; Kir21 ephys inh: 31%*

How did CC(C)c1ccc(C(C)NCCS(=O)(=O)c2ccc(Cl)cc2)cc1 (stereo unspecified) do in these assays?
TRPC4 PAM: inactive; Kir21 inh: -8*; TRPC6 inh: inactive; TRPC4 inh: inactive; TRPC4 act: inactive; TRPC6 act: inactive; hERG inh: inactive; KCNK9 inh: inactive; Kir21 ephys inh: 5.1%*

What do the screens show for `CSc1ccc(CN2CCC(CO)(CCOc3ccccc3)CC2)cc1`?
TRPC4 PAM: inactive; Kir21 inh: -5.8*; TRPC6 inh: inactive; TRPC4 inh: inactive; TRPC4 act: inactive; TRPC6 act: inactive; hERG inh: 73%*; KCNK9 inh: inactive; Kir21 ephys inh: 7.3%*

What do the screens show for `CCN(Cc1ccc(C#CCCO)cc1)CC1CCCN(CCc2cccc(F)c2)C1` (stereo unspecified)?
TRPC4 PAM: inactive; Kir21 inh: -6.7*; TRPC6 inh: inactive; TRPC4 inh: inactive; TRPC4 act: inactive; TRPC6 act: inactive; hERG inh: 55%*; KCNK9 inh: inactive; Kir21 ephys inh: 14%*

Results for CCOC(=O)c1c(C)[nH]c(C(=O)N2CCC(C(=O)OCC)CC2)c1C ?
TRPC4 PAM: inactive; Kir21 inh: 1.5; TRPC6 inh: inactive; TRPC4 inh: inactive; TRPC4 act: inactive; TRPC6 act: inactive

How did CCS(=O)(=O)N1CCC(NC(=O)C(Cc2cc(OC)ccc2OC)NC(C)=O)CC1 (stereo unspecified) do in these assays?
TRPC4 PAM: inactive; Kir21 inh: 1.9; TRPC6 inh: inactive; TRPC4 inh: inactive; TRPC4 act: inactive; TRPC6 act: inactive; hERG inh: inactive; KCNK9 inh: inactive; Kir21 ephys inh: inactive

How did CCN(Cc1ccccc1)S(=O)(=O)c1ccc2c(c1)NC(=O)CS2 do in these assays?
TRPC4 PAM: inactive; Kir21 inh: -5.8*; TRPC6 inh: inactive; TRPC4 inh: inactive; TRPC4 act: inactive; TRPC6 act: inactive; hERG inh: inactive; KCNK9 inh: inactive; Kir21 ephys inh: inactive

What do the screens show for `Cc1cc(OCC(O)CN2CCc3ccccc3C2)cc(C(C)C)c1` (stereo unspecified)?
TRPC4 PAM: inactive; Kir21 inh: -13*; TRPC6 inh: inactive; TRPC4 inh: inactive; TRPC4 act: inactive; TRPC6 act: inactive; hERG inh: 58%*; KCNK9 inh: inactive; Kir21 ephys inh: 6.0%*

Results for COc1ccc(CCN=C(C)c2cc(C)c(C)cc2O)cc1OC ?
TRPC4 PAM: inactive; Kir21 inh: 0.96; TRPC6 inh: inactive; TRPC4 inh: inactive; TRPC4 act: inactive; TRPC6 act: inactive

What do the screens show for `COc1ccc(C(=O)NC(C)c2cnn(-c3ccccn3)c2C)o1` (stereo unspecified)?
TRPC4 PAM: inactive; Kir21 inh: 0.18; TRPC6 inh: inactive; TRPC4 inh: inactive; TRPC4 act: inactive; TRPC6 act: inactive

How did CC1(C)OC2OC(C(=O)N/N=C/c3cc(Br)ccc3O)C3OC(C)(C)OC3C2O1 (stereo unspecified) do in these assays?
TRPC4 PAM: inactive; Kir21 inh: -0.36; TRPC6 inh: inactive; TRPC4 inh: inactive; TRPC4 act: inactive; TRPC6 act: inactive

What do the screens show for `CCOC(=O)c1sc2ncnc(N3CCN(C(=O)OCC)CC3)c2c1C`?
TRPC4 PAM: inactive; Kir21 inh: -1.3; TRPC6 inh: inactive; TRPC4 inh: inactive; TRPC4 act: inactive; TRPC6 act: inactive

What do the screens show for `CCCCOc1c(Br)cc(/C=N/O)cc1OCC`?
TRPC4 PAM: inactive; Kir21 inh: -7.3*; TRPC6 inh: inactive; TRPC4 inh: inactive; TRPC4 act: inactive; TRPC6 act: inactive; hERG inh: inactive; KCNK9 inh: inactive; Kir21 ephys inh: 11%*

How did Cc1ccc2nc(N3CCN(CCO)CC3)nc(-c3ccccc3)c2c1 do in these assays?
TRPC4 PAM: inactive; Kir21 inh: -7*; TRPC6 inh: inactive; TRPC4 inh: inactive; TRPC4 act: inactive; TRPC6 act: inactive; hERG inh: 60%*; KCNK9 inh: inactive; Kir21 ephys inh: 16%*
